Reference: ChEMBL document CHEMBL3627606, “Development of Novel, CNS Penetrant Positive Allosteric Modulators for the Metabotropic Glutamate Receptor Subtype 1 (mGlu1), Based on an N-(3-Chloro-4-(1,3-dioxoisoindolin-2-yl)phenyl)-3-methylfuran-2-carboxamide Scaffold, That Potentiate Wild Type and Mutant mGlu1 Receptors Found in …” (J Med Chem, 2015)
Blank lines part the entries; values can stand above or below the compound they belong to.

What was measured:
[1] = target: T1, Metabotropic glutamate receptor 1 (Homo sapiens, UniProt Q13255); test: Positive allosteric modulation of human mGlu1 receptor in HEK293 cells assessed as potentiation of glutamate-induced calcium mobiliztion by Fluo-4AM dye based fluorescence analysis; format: functional, cell-based; settings: read-out: EC50
Target sequence in this assay (Q13255 whole entry): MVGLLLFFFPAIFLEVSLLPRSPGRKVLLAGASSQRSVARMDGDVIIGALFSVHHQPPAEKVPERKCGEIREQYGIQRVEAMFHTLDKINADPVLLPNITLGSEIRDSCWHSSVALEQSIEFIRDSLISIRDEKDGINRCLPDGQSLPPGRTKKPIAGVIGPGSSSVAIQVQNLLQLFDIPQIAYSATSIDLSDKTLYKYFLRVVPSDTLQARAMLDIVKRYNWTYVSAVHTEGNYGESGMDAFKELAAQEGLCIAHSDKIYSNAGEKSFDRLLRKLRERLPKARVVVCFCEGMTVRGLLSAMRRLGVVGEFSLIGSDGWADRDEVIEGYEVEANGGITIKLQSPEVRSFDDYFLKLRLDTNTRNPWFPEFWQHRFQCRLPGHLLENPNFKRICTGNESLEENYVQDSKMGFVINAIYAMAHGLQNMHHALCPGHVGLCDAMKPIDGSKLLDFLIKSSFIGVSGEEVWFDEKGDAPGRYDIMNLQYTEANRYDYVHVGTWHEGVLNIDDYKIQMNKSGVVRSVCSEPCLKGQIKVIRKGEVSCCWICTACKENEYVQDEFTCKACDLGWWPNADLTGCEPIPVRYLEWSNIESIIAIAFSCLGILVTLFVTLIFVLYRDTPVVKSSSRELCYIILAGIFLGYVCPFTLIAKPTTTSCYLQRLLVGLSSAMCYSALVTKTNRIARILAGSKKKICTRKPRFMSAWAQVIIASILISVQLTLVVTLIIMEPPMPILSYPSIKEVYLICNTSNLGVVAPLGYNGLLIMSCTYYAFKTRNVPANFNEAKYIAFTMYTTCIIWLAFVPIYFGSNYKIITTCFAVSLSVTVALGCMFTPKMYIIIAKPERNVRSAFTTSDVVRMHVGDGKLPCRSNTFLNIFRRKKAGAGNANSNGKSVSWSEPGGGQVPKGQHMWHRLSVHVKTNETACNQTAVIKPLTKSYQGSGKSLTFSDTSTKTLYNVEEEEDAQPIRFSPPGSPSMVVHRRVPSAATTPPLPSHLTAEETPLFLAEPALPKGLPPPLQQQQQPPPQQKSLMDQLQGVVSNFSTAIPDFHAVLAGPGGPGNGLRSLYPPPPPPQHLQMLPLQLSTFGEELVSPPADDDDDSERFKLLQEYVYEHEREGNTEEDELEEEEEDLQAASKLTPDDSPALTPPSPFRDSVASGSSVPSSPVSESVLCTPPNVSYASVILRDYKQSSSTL

[2] = target: T1, Metabotropic glutamate receptor 1; test: Positive allosteric modulation of human mGlu1 receptor in HEK293 cells assessed as potentiation of glutamate-induced calcium mobiliztion by Fluo-4AM dye based fluorescence analysis relative to glutamate; format: functional, cell-based
Target sequence in this assay (Q13255 19-1194 limits assumed): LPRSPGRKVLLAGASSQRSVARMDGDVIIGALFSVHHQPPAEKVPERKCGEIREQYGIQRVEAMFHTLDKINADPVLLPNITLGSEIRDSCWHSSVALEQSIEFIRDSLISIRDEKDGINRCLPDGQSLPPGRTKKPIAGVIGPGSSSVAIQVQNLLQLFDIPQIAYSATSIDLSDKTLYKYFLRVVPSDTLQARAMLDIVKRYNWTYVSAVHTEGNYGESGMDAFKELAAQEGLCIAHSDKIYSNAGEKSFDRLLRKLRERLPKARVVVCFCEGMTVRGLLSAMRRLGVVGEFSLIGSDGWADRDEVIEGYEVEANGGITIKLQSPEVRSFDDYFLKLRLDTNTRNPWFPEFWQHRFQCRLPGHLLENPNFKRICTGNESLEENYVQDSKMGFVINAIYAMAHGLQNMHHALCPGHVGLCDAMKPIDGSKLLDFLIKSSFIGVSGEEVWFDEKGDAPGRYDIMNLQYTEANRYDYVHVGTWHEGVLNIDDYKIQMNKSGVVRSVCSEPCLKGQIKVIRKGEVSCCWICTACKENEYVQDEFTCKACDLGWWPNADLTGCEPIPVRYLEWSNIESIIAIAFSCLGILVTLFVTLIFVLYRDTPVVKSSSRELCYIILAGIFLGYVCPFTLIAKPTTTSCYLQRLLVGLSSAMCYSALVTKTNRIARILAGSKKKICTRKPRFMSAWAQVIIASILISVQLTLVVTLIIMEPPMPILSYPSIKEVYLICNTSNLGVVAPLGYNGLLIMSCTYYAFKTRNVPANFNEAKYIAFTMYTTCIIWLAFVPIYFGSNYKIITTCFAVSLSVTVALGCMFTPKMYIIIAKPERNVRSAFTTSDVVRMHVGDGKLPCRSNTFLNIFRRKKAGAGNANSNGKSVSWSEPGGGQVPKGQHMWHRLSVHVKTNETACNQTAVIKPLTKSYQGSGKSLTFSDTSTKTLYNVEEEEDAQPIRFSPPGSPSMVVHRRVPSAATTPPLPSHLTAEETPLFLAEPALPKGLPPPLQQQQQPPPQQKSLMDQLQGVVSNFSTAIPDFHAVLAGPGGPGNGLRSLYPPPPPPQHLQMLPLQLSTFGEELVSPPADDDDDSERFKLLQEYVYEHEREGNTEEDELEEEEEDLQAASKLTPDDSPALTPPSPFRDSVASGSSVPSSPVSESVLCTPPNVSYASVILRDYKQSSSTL

[3] = Intrinsic clearance in human liver microsomes at 1 uM by LC-MS/MS analysis; format: ADME; settings: read-out: CLH
[4] = Drug concentration in Sprague-Dawley rat brain at 0.2 mg/kg, iv after 0.25 hrs by LC-MS/MS analysis; settings: read-out: Drug uptake
[5] = Half life in Sprague-Dawley rat at 0.2 mg/kg, iv by LC-MS/MS analysis; settings: in vivo
[6] = Plasma concentration in Sprague-Dawley rat at 0.2 mg/kg, iv after 0.25 hrs by LC-MS/MS analysis
[7] = target: Metabotropic glutamate receptor 2 (Homo sapiens) (UniProt Q14416); test: Positive allosteric modulation of mGlu2 receptor (unknown origin) assessed as potentiation of glutamate-induced response by cell-based assay
How it was run: (§1)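 Selectivity counterscreen at the other mGlu subtypes using the standard fold-shift paradigm. Compound was tested at 10 μM against the glutamate concentration-response curve, and the shift of that curve was read.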

[8] = target: T1, Metabotropic glutamate receptor 1; test: Agonist activity at human mGlu1 receptor in HEK293 cells assessed as calcium mobilization at 10 uM by Fluo-4AM dye based fluorescence analysis; format: functional, cell-based
Target sequence in this assay (Q13255 19-1194 limits assumed): as above

Plasma [9] = test: Metabolic stability in human plasma; format: ADME, cell-free
How it was run: (§2)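 Compound incubated at 10 μM in rat or human plasma at 37 °C. Samples taken at 0 and 4 h were analysed by mass spectrometry for parent and metabolites.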

[10] = target: T1, Metabotropic glutamate receptor 1; test: Positive allosteric modulation of human mGlu1 receptor in HEK293 cells assessed as potentiation of glutamate-induced calcium mobiliztion at 10 uM by Fluo-4AM dye based fluorescence analysis; format: functional, cell-based
Target sequence in this assay (Q13255 19-1194 limits assumed): as above

[11] = target: Metabotropic glutamate receptor 1 (Rattus norvegicus) (UniProt P23385); test: Positive allosteric modulation of rat mGlu1 receptor assessed as potentiation of glutamate-induced calcium mobiliztion by cell based assay relative to glutamate; format: functional
How it was run: (§3)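 Rat mGlu1 WT calcium mobilization concentration-response curves. EC50 and % Glu Max were derived from the curves.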

[12] = target: Metabotropic glutamate receptor 1 (Rattus norvegicus, UniProt P23385); test: Positive allosteric modulation of rat mGlu1 receptor assessed as potentiation of glutamate-induced calcium mobiliztion by cell based assay; format: functional; how it was run: as §3
[13] = target: Metabotropic glutamate receptor 7 (Homo sapiens) (UniProt Q14831); test: Positive allosteric modulation of mGlu7 receptor (unknown origin) assessed as potentiation of glutamate-induced response by cell-based assay; how it was run: as §1
Sequence of Metabotropic glutamate receptor 7 (Homo sapiens) (Q14831 whole entry): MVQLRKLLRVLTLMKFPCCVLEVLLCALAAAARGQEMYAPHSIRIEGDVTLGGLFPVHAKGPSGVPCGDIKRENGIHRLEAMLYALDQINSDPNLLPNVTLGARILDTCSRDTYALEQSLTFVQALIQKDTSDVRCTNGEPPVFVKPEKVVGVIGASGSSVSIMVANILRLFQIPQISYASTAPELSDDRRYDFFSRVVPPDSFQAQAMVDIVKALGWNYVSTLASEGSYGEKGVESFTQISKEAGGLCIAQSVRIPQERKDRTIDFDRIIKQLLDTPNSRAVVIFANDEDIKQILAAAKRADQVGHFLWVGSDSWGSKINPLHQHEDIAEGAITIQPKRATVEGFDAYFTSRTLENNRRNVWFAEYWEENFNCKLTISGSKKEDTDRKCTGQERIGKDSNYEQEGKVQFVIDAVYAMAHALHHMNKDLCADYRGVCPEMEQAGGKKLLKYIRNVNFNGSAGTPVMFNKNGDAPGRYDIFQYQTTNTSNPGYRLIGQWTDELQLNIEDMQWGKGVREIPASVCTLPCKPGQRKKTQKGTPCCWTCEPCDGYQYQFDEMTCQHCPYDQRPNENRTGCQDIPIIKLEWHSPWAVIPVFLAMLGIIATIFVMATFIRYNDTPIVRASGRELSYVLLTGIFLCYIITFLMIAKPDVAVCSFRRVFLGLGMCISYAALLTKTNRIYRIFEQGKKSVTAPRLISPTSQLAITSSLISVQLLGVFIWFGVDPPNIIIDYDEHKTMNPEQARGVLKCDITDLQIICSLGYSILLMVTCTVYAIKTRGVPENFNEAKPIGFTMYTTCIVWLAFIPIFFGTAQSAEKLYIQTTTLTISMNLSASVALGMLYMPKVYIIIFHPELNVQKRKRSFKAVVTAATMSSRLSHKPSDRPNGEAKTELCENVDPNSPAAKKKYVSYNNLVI

Cytochrome P450 2D6 = Cytochrome P450 2D6 (Homo sapiens, UniProt P10635); test: Inhibition of CYP2D6 in human liver microsomes by LC-MS/MS analysis; format: ADME
[14] = Plasma clearance in Sprague-Dawley rat at 0.2 mg/kg, iv by LC-MS/MS analysis
Cytochrome P450 1A2 = target: T2, Cytochrome P450 1A2 (Homo sapiens, UniProt P05177); test: Inhibition of CYP1A2 in human liver microsomes by LC-MS/MS analysis; format: ADME
T2 sequence (P05177 whole entry): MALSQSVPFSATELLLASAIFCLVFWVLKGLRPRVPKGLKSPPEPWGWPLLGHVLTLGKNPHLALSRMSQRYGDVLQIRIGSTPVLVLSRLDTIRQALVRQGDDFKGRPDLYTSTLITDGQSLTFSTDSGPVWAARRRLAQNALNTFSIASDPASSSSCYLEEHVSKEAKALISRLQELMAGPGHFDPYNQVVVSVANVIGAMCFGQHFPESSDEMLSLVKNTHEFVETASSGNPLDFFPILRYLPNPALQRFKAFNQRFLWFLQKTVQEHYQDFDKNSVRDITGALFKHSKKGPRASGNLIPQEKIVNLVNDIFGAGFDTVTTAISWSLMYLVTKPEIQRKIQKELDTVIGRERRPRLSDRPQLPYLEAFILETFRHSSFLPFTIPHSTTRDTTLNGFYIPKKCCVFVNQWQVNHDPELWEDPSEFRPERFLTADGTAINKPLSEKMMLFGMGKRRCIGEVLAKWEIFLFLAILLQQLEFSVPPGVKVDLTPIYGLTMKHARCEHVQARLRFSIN

[15] = target: Metabotropic glutamate receptor 6 (Homo sapiens) (UniProt O15303); test: Positive allosteric modulation of mGlu6 receptor (unknown origin) assessed as potentiation of glutamate-induced response by cell-based assay; how it was run: as §1
[16] = target: Metabotropic glutamate receptor 3 (Homo sapiens) (UniProt Q14832); test: Positive allosteric modulation of mGlu3 receptor (unknown origin) assessed as potentiation of glutamate-induced response by cell-based assay; how it was run: as §1
Cytochrome P450 2C9 = Cytochrome P450 2C9 (Homo sapiens, UniProt P11712); test: Inhibition of CYP2C9 in human liver microsomes by LC-MS/MS analysis; format: ADME
[17] = Ratio of drug level in brain to plasma of Sprague-Dawley rat at 0.2 mg/kg, iv after 0.25 hrs by LC-MS/MS analysis; settings: read-out: BPR
[18] = target: Metabotropic glutamate receptor 5 (Homo sapiens) (UniProt P41594); test: Positive allosteric modulation of mGlu5 receptor (unknown origin) assessed as potentiation of glutamate-induced response by cell-based assay; how it was run: as §1
Cytochrome P450 3A4 = Cytochrome P450 3A4 (Homo sapiens, UniProt P08684); test: Inhibition of CYP3A4 in human liver microsomes by LC-MS/MS analysis; format: ADME
Sequence of Cytochrome P450 3A4 (P08684 whole entry): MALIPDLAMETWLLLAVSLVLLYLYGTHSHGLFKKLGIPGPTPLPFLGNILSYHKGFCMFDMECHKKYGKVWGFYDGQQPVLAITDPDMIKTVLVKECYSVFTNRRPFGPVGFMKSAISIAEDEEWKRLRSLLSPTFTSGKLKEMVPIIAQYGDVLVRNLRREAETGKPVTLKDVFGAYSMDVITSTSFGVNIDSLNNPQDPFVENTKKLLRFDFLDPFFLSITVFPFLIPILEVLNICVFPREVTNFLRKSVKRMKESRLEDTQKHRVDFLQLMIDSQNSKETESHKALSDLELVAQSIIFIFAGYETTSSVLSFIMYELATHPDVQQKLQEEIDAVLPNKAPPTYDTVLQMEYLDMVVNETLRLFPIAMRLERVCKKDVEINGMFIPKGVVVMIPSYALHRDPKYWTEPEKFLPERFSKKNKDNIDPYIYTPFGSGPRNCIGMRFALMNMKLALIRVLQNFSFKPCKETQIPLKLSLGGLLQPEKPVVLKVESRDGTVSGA

[19] = target: T3, Metabotropic glutamate receptor 4 (Homo sapiens, UniProt Q14833); test: Positive allosteric modulation of human mGlu4 receptor assessed as potentiation of glutamate-induced calcium mobiliztion by cell based assay; format: functional; settings: read-out: EC50
T3 sequence (Q14833 whole entry): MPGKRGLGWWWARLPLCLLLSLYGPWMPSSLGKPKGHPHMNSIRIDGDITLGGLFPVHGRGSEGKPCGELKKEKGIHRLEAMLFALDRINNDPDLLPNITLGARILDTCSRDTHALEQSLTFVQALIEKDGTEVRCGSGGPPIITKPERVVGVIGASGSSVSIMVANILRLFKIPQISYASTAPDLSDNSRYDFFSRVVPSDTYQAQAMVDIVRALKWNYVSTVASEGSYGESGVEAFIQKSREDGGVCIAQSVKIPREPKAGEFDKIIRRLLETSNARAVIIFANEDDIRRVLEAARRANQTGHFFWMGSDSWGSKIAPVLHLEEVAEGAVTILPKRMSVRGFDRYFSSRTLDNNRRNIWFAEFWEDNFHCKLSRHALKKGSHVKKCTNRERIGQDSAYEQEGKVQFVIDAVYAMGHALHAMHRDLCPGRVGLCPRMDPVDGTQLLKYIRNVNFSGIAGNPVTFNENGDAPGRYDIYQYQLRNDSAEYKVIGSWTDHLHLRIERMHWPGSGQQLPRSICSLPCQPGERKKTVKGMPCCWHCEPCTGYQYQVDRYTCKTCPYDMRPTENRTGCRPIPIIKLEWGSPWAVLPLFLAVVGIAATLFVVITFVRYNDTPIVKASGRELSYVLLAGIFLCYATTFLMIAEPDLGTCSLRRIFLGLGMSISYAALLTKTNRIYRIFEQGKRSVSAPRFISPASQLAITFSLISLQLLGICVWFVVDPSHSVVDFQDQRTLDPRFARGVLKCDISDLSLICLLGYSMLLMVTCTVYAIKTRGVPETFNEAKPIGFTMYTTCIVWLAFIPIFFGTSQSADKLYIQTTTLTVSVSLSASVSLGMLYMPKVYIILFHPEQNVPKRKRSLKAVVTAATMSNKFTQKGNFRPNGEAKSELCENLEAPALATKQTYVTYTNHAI

[20] = Mean residence time in Sprague-Dawley rat at 0.2 mg/kg, iv by LC-MS/MS analysis; settings: in vivo
Plasma [21] = test: Fraction unbound in rat plasma; format: ADME, cell-free
Rattus norvegicus = test: Volume of distribution at steady state in Sprague-Dawley rat at 0.2 mg/kg, iv by LC-MS/MS analysis; settings: in vivo
[22] = target: Metabotropic glutamate receptor 8 (Homo sapiens) (UniProt O00222); test: Positive allosteric modulation of mGlu8 receptor (unknown origin) assessed as potentiation of glutamate-induced response by cell-based assay; how it was run: as §1
Brain = test: Drug concentration in C57BL/6 mouse brain at 100 mg/kg, ip administered as single dose; format: ADME, organism-based; settings: in vivo, read-out: Drug uptake
Mus musculus = test: Toxicity in C57BL/6 mouse assessed as seizure activity at 100 mg/kg, ip administered as single dose measured for 3 hrs; format: organism-based; settings: in vivo
How it was run: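 Male C57Bl/6 mice (25−30 g) dosed ip in 10% Tween 80 at 10 mL/kg: the mGlu5 ago-PAM at 1 or 3 mg/kg, the mGlu1 PAMs at 100 mg/kg. Behaviour was monitored continuously for 3 h and scored on a modified Racine scale (0−5).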

[23] = target: T3, Metabotropic glutamate receptor 4; test: Positive allosteric modulation of human mGlu4 receptor assessed as potentiation of glutamate-induced calcium mobiliztion by cell based assay relative to PHCCC
Homo sapiens = species: Homo sapiens; test: Selectivity index, ratio of EC50 for human mGlu4 receptor to EC50 for human mGlu1 receptor
Plasma [24] = test: Drug level in human plasma treated with N-(3-chloro-4-(5-chloro-1,3-dioxoisoindolin-2-yl)phenyl)-3-methylfuran-2-carboxamide at 10 uM after 4 hrs by mass spectrometry; format: ADME, cell-free; how it was run: as §2
Plasma [25] = test: Drug level in rat plasma treated with N-(3-chloro-4-(5-chloro-1,3-dioxoisoindolin-2-yl)phenyl)-3-methylfuran-2-carboxamide at 10 uM after 4 hrs by mass spectrometry; format: ADME, cell-free; how it was run: as §2

Compound: CS(=O)(=O)c1ccc(C(=O)Nc2ccc(N3C(=O)c4ccccc4C3=O)c(Cl)c2)o1
%max [2]: 35%
EC50 [1]: > 10 µM

Compound: CN(C)Cc1ccc(C(=O)Nc2ccc(N3C(=O)c4ccccc4C3=O)c(Cl)c2)o1
EC50 [1]: > 10 µM

Compound: Cc1ccoc1C(=O)Nc1ccc(N2C(=O)c3ccncc3C2=O)c(Cl)c1
CLint scaled at 1 µM [3]: 167 mL/min/kg
concentration at 0.25 h [4]: 35.2 ng/mL
half-life [5]: 5.38 min
concentration at 0.25 h [6]: 12.5 ng/mL
fold change (FC) [7]: < 2
Activity [8]: < 20%
Stability (Plasma [9]): Unstable
fold change (FC) [10]: 10.9
%max [11]: 115%
EC50 [12]: 0.113 µM
fold change (FC) [13]: < 2
%max [2]: 94%
IC50 (Cytochrome P450 2D6): > 30 µM
clearance [14]: 382 mL/min/kg
IC50 (Cytochrome P450 1A2): > 30 µM
fold change (FC) [15]: < 2
EC50 [1]: 0.0988 µM
fold change (FC) [16]: < 2
IC50 (Cytochrome P450 2C9): > 30 µM
Kp at 0.25 h [17]: 2.81
fold change (FC) [18]: < 2
IC50 (Cytochrome P450 3A4): > 30 µM
EC50 [19]: > 10 µM
MRT [20]: 7.85 min
Fu (Plasma [21]): 0.03
Vdss (Rattus norvegicus): 3 L/kg
fold change (FC) [22]: < 2
concentration (Brain): 2520 nM
Activity (Mus musculus): Non-toxic
%max [23]: 18%

Compound: CCc1ccc(C(=O)Nc2ccc(N3C(=O)c4ccccc4C3=O)c(Cl)c2)o1
%max [2]: 30%
EC50 [1]: > 10 µM

Compound: Cc1ccoc1C(=O)Nc1ccc(N2C(=O)c3cccc(C)c3C2=O)c(Cl)c1
%max [2]: 86%
EC50 [1]: 0.0243 µM
EC50 [19]: 0.62 µM
Ratio EC50 (Homo sapiens): 25.5
%max [23]: 153%

Compound: CC(C)(C)c1ccc(C(=O)Nc2ccc(N3C(=O)c4ccccc4C3=O)c(Cl)c2)o1
EC50 [1]: > 10 µM

Compound: Cc1ccoc1C(=O)Nc1ccc(NC(=O)c2cc(Cl)ccc2C(=O)O)c(Cl)c1
Drug metabolism (Plasma [24]): metabolite_detected
Drug metabolism (Plasma [25]): metabolite_detected

Compound: O=C(Nc1ccc(N2C(=O)c3ccccc3C2=O)c(Cl)c1)C1CCCO1 (configuration not stated)
EC50 [1]: > 10 µM

Compound: O=C(Nc1ccc(N2C(=O)c3ccccc3C2=O)c(Cl)c1)c1cc2ccccc2o1
EC50 [1]: > 10 µM

Compound: O=C(Nc1ccc(N2C(=O)c3ccccc3C2=O)c(Cl)c1)c1ccc(C(F)(F)F)o1
%max [2]: 43%
EC50 [1]: > 10 µM

The next lines start with the values.

EC50 [1]: > 10 µM
Compound: O=C(Nc1ccc(N2C(=O)c3ccccc3C2=O)c(Cl)c1)c1cnn[nH]1

EC50 [1]: > 10 µM
Compound: O=C(Nc1ccc(N2C(=O)c3ccccc3C2=O)c(Cl)c1)c1cnco1

EC50 [1]: > 10 µM
Compound: O=C(Nc1ccc(N2C(=O)c3ccccc3C2=O)c(Cl)c1)c1ccc[nH]1

EC50 [1]: > 10 µM
Compound: O=C(Nc1ccc(N2C(=O)c3ccccc3C2=O)c(Cl)c1)c1cn[nH]c1

EC50 [1]: > 10 µM
Compound: O=C(Nc1ccc(N2C(=O)c3ccccc3C2=O)c(Cl)c1)c1cnc[nH]1

EC50 [1]: > 10 µM
Compound: O=C(Nc1ccc(N2C(=O)c3ccccc3C2=O)c(Cl)c1)c1cocn1

%max [2]: 39%
EC50 [1]: > 10 µM
Compound: O=C(Nc1ccc(N2C(=O)c3ccccc3C2=O)c(Cl)c1)c1csnn1

%max [2]: 55%
EC50 [1]: > 10 µM
Compound: O=C(Nc1ccc(N2C(=O)c3ccccc3C2=O)c(Cl)c1)c1ccc(Cl)o1
